# Results published in publication PMC10926215 (The Journal of Biological Chemistry, 2024).
# Square brackets hold non-standard residues; d marks the D form. Peptide text beside a SMILES is read from it. pS = N[C@@H](COP(=O)(O)O)C(=O)O
# How the values were obtained:
# 14-3-3ζ protein = target: T1, 14-3-3ζ protein (Homo sapiens, UniProt P63104); test: 31P NMR titration of KA14P with 14-3-3ζ protein; type: binding
# T1 sequence (P63104 1-245): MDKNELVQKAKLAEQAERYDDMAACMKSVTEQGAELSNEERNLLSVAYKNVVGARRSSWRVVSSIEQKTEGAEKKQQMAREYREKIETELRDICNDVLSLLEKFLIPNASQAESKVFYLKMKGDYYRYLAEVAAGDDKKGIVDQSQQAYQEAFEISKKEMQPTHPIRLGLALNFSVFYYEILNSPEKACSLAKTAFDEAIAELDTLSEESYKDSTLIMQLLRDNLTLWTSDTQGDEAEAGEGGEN
# In short: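 Human 14-3-3ζ expressed from pQE30 in E. coli M15 (0.5 mM IPTG, 3 h, 37 °C), Ni-NTA purified, and stored in 10 mM phosphate pH 6.1 with 50 mM NaCl. Peptide held at 500 μM. Spectra taken with 512 scans, 16 dummy scans and a 10 s recycle delay. A 20 Hz exponential line broadening was applied before Fourier transformation.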
# [1] = system: PDE8A–14-3-3ζ interaction; test: Co-immunoprecipitation of PDE8A with HA-14-3-3ζ in treated HEK293T cells; type: cell-based, human; details: for change of PDE8A–14-3-3ζ interaction, PKC activator/inhibitor: 1 μM, Fig. 3B
# PDE8A = details: background statement; ref not stated; cited from earlier work
# 14-3-3ζ = 14-3-3ζ (UniProt P63104); test: co-IP, anti-HA IP, Myc/FLAG blot; details: reference: wild type PDE8A; sites S359
# [2] = target: KA14P (phosphorylated PDE8A peptide) (human); test: NMR titration
# [3] = system: DN-PDE8A (D726A)–14-3-3ζ interaction; test: Co-immunoprecipitation of DN-PDE8A with HA-14-3-3ζ in treated HEK293T cells; type: cell-based, human; details: forskolin 100 μM, 15 min; Fig. 3D
# [4] = system: D726A PDE8A mutant (DN-PDE8A); details: cited from earlier work
compound,measurement,setting,value
CC(C)C[C@H](NC(=O)[C@H](COP(=O)(O)O)NC(=O)CNC(=O)[C@H](CCCCN)NC(=O)[C@H](CCCNC(=N)N)NC(=O)[C@H](CCCNC(=N)N)NC(=O)[C@H](CC(=O)O)NC(=O)[C@@H](N)CCCCN)C(=O)N[C@@H](CC(=O)O)C(=O)N[C@H](C(=O)N[C@@H](CCCCN)C(=O)N[C@@H](C)C(=O)N[C@H](C(=O)N[C@@H](C)C(=O)O)C(C)C)C(C)C [KA14P] (H-KDRRKG[pS]LDVKAVA-OH),Kd,14-3-3ζ protein,11.3 ± 0.18 µM
"CCCCCCCCCCCCCC(=O)O[C@@H]1[C@@H](C)[C@@]2(O)[C@@H](C=C(CO)C[C@]3(O)C(=O)C(C)=C[C@@H]23)[C@@H]2C(C)(C)[C@]12OC(C)=O [PMA, phorbol 12-myristate 13-acetate]","change of PDE8A–14-3-3ζ interaction, PKC activator/inhibitor",[1]; 15 min,no change of interaction
CN(C)CCCn1cc(C2=C(c3c[nH]c4ccccc34)C(=O)NC2=O)c2ccccc21 [GX109203X],"change of PDE8A–14-3-3ζ interaction, PKC activator/inhibitor",[1]; 15 min,no change of interaction
"CC(C)Cn1c(=O)n(C)c(=O)c2[nH]cnc21 [IBMX, 3-isobutyl-1-methylxanthine]",sensitivity of PDE8A to inhibitor,PDE8A,insensitive
PDE8A (phosphodiesterase 8A) (from UniProt O60658) S359A,binding against the reference,14-3-3ζ,lost
purified recombinant 14-3-3ζ (from UniProt P63104 1-245) (natural protein),Kd,[2],11.3 µM
C=C[C@@]1(C)CC(=O)[C@]2(O)[C@@]3(C)[C@@H](O)CCC(C)(C)[C@@H]3[C@H](O)[C@H](OC(C)=O)[C@@]2(C)O1 [forskolin],"association of PDE8A and 14-3-3ζ, PKA activator","[1]; 100 μM, 15 min, serum-free, anti-HA IP, at least three repeats, Fig. 3A",increased association
same,interaction of DN-PDE8A with 14-3-3ζ,[3],increased further
same,phosphorylation of DN-PDE8A by PKA following treatment,[4],rapidly phosphorylated
O=S(=O)(NCCNC/C=C/c1ccc(Br)cc1)c1cccc2cnccc12 [H89],"association of PDE8A and 14-3-3ζ, PKA inhibitor","[1]; 100 μM, 15 min pretreatment, then forskolin 100 μM, 15 min, anti-HA IP, Fig. 3A",association decreased
insulin: human insulin; activator of PI3K,"PDE8A–14-3-3ζ interaction, activator of PI3K","[1]; 200 μM, 30 min, Fig. 3C",remained unchanged
COc1ccc(Cl)c(Nc2nc3ccccc3nc2NS(=O)(=O)c2cccc(NC(=O)C(C)(C)N)c2)c1 [pilaralisib],"PDE8A–14-3-3ζ interaction, inhibitor of PI3K","[1]; 100 μM, 30 min, Fig. 3C",remained unchanged
